ChEMBL document CHEMBL4043182, “On the synthesis of quinone-based BODIPY hybrids: New insights on antitumor activity and mechanism of action in cancer cells” (Bioorg Med Chem Lett, 2017)
Active and inactive are the calls of the source. The rule behind the calls is not given here.

Key:
PC-3 [1] = assay: Antiproliferative activity against human PC3 cells after 72 hrs by MTT assay; format: functional, cell-based; settings: PC-3, 72 h
Outline: (§1)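 MTT reduction: cancer lines plated at 0.7×10^5 to 0.3×10^6 cells/well, V79 and L929 fibroblasts at 0.5×10^5 cells/well. Compounds in DMSO (0.1%) were given for 24 h at 0.04–40.92 µM or 72 h at 0.04–8.19 µM. Fresh medium with 0.5 mg/mL MTT was added for 3 h, then formazan was dissolved in DMSO and read at 595 nm as % of control. IC50 came from nonlinear regression with 95% CI. Doxorubicin (0.001–1.06 µM) was the positive control. Triplicate, ≥3 repeats.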

HCT-116 [2] = assay: Antiproliferative activity against human HCT116 cells after 72 hrs by MTT assay; format: functional, cell-based; settings: HCT-116, 72 h; outline: as §1
L929 [3] = assay: Antiproliferative activity against mouse L929 cells after 72 hrs by MTT assay; format: cell-based; settings: L929, 72 h; outline: as §1
[4] = Selective index, ratio of IC50 for mouse L929 cells to IC50 for human SW620 cells
Outline: (§2)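 Selectivity index is the ratio of the IC50 in a non-cancer murine line (V79 or L929) to the IC50 in the cancer line. […] MTT was 0.5 mg/mL for 3 h, formazan dissolved in DMSO and read at 595 nm as % of control. IC50s were derived by nonlinear regression; triplicate, at least three repeats.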

[5] = Selective index, ratio of IC50 for chinese hamster V79 cells to IC50 for human SF295 cells; outline: as §2
[6] = Selective index, ratio of IC50 for chinese hamster V79 cells to IC50 for human HCT116 cells; outline: as §2
PC-3 [7] = assay: Induction of lipid peroxidation in human PC3 cells assessed as increase in MDA levels at 2.5 to 10 uM treated 24 hrs post NAC addition measured after 24 hrs by TBARS assay; format: functional, cell-based
Outline: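 TBARS: cells were exposed 24 h, with or without 24 h prior 5 mM NAC, and lysed in Tris-HCl. Lysate was heated with TCA/0.25 M HCl and 6.7 mg/mL TBA for 15 min at 100 °C, centrifuged, and read at 532 nm. Hydrolyzed tetramethoxypropane served as standard, with values normalized to protein. H2O2 (10 µM) was the positive control. Three independent experiments in triplicate; ANOVA/Tukey.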

PC-3 [8] = assay: Induction of oxidative stress in human PC3 cells assessed as total intracellular thiol levels at 5 uM treated 24 hrs post NAC addition measured after 24 hrs by spectrophotometric analysis (reference value: 4.23 +/- 0.75 microg/mg); format: functional
Outline: (§3)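 Cells were pretreated 24 h with 5 mM NAC, then exposed 24 h to test compound at 5 µM. Controls received 0.1% DMSO. Extracts were prepared by sonication and HClO4 precipitation, then neutralized with KOH. Total glutathione was read by DTNB/glutathione reductase/NADPH rate at 412 nm. GSSG was measured after 4-vinylpyridine (0.1%, 1 h, RT) and GSH derived by difference. Values are normalized to protein, triplicates, three independent runs.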

PC-3 [9] = assay: Induction of oxidative stress in human PC3 cells assessed as GSH to GSSG ratio at 5 uM after 24 hrs by spectrophotometric analysis (reference value: 2.69 +/- 0.21 microg/mg); format: functional
SF-295 [10] = assay: Induction of oxidative stress in human SF295 cells assessed as total GSSG levels at 5 uM after 24 hrs by spectrophotometric analysis (reference value: 1.31 +/- 0.55 microg/mg); format: functional
SF-295 [11] = assay: Induction of oxidative stress in human SF295 cells assessed as total GSSG levels at 5 uM treated 24 hrs post NAC addition measured after 24 hrs by spectrophotometric analysis (reference value: 1.31 +/- 0.55 microg/mg); format: functional; outline: as §3
SF-295 [12] = assay: Induction of oxidative stress in human SF295 cells assessed as GSH to GSSG ratio at 5 uM treated 24 hrs post NAC addition measured after 24 hrs by spectrophotometric analysis (reference value: 2.34 +/- 0.56 microg/mg); format: functional; outline: as §3
HCT-116 [13] = assay: Induction of oxidative stress in human HCT116 cells assessed as total intracellular thiol levels at 5 uM after 24 hrs by spectrophotometric analysis (reference value: 5.02 +/- 0.91 microg/mg); format: functional
HCT-116 [14] = assay: Induction of oxidative stress in human HCT116 cells assessed as total GSSG levels at 5 uM after 24 hrs by spectrophotometric analysis (reference value: 1.19 +/- 0.37 microg/mg); format: functional
HCT-116 [15] = assay: Induction of oxidative stress in human HCT116 cells assessed as GSH to GSSG ratio at 5 uM after 24 hrs by spectrophotometric analysis (reference value: 3.09 +/- 0.33 microg/mg); format: functional
L929 [16] = assay: Induction of oxidative stress in mouse L929 cells assessed as total GSH levels at 5 uM after 24 hrs by spectrophotometric analysis (reference value: 3.76 +/- 0.51 microg/mg); format: cell-based; settings: l929, 24 h
L929 [17] = assay: Induction of oxidative stress in mouse L929 cells assessed as total GSSG levels at 5 uM after 24 hrs by spectrophotometric analysis (reference value: 1.05 +/- 0.33 microg/mg); format: cell-based; settings: l929, 24 h
L929 [18] = assay: Induction of oxidative stress in mouse L929 cells assessed as GSH to GSSG ratio at 5 uM treated 24 hrs post NAC addition measured after 24 hrs by spectrophotometric analysis (reference value: 3.55 +/- 0.51 microg/mg); format: cell-based; settings: l929, 24 h; outline: as §3
PC-3 [19] = assay: Cytotoxicity against human PC3 cells after 24 hrs in presence of GSH-OEt by MTT assay; format: functional, cell-based; settings: PC-3, 24 h
Outline: (§4)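 24 h MTT exposure (0.04–40.92 µM in 0.1% DMSO), with or without co-treatment with GSH ethyl ester (15 mM) to gauge the ROS contribution. MTT was 0.5 mg/mL for 3 h, with formazan dissolved in DMSO and absorbance at 595 nm expressed as % of control. Triplicate, repeated at least three times.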

HCT-116 [20] = assay: Cytotoxicity against human HCT116 cells after 24 hrs in presence of GSH-OEt by MTT assay; format: functional, cell-based; settings: HCT-116, 24 h; outline: as §4
PC-3 [21] = assay: Cytotoxicity against human PC3 cells after 24 hrs in absence of GSH-OEt by MTT assay; format: functional, cell-based; settings: PC-3, 24 h; outline: as §4
SF-295 [22] = assay: Cytotoxicity against human SF295 cells after 24 hrs in absence of GSH-OEt by MTT assay; format: functional, cell-based; settings: SF-295, 24 h; outline: as §4
L929 [23] = assay: Cytotoxicity against mouse L929 cells after 24 hrs in absence of GSH-OEt by MTT assay; format: cell-based; settings: L929, 24 h; outline: as §4
[24] = Drug uptake in mitochondria of human PC3 cells at 5 uM after 10 mins by MitoTracker Red dye-based confocal microscopic analysis; format: ADME, cell-based; settings: pc-3, 10 min
Outline: (§5)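 PC3 cells were grown in DMEM with 10% FBS, antibiotics and 2 mM L-glutamine at 37 °C, 5% CO2. Cells were incubated with compound (5 µM) plus LysoTracker Red or MitoTracker Red for 10 min at 37 °C. Live cells were imaged in phenol red-free DMEM by confocal microscopy with a 40X oil objective, exciting at 488 nm (compound) and 543 nm (tracker dyes).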

[25] = Drug uptake in lysosomes of human PC3 cells at 5 uM after 10 mins by LysoTracker Red dye-based confocal microscopic analysis; format: ADME, cell-based; settings: pc-3, 10 min; outline: as §5

CC1(C)OC2=C(C(=O)C(=O)c3ccccc32)C1n1cc(CNC2=[N+]3C(=C(c4ccccc4)c4ccc(Cl)n4[B-]3(F)F)C=C2)nn1 (stereo not given)
IC50 (PC-3 [1]): 0.38 µM | IC50 (HCT-116 [2]): 0.32 µM | IC50 (L929 [3]): 0.92 µM | Ratio IC50 [4]: 1.4 | Ratio IC50 [5]: 2.3 | Ratio IC50 [6]: 2 | Activity (PC-3 [7]): inactive | Activity (PC-3 [8]): 4.26 µg/mg | Activity (PC-3 [9]): 0.37 µg/mg | Activity (SF-295 [10]): 2.09 µg/mg | Activity (SF-295 [11]): 1.21 µg/mg | Activity (SF-295 [12]): 2.82 µg/mg | Activity (HCT-116 [13]): 3.81 µg/mg | Activity (HCT-116 [14]): 2.01 µg/mg | Activity (HCT-116 [15]): 0.56 µg/mg | Activity (L929 [16]): 1.15 µg/mg | Activity (L929 [17]): 2.27 µg/mg | Activity (L929 [18]): 3.08 µg/mg | IC50 (PC-3 [19]): 15.8 µM | IC50 (HCT-116 [20]): 14.2 µM | IC50 (PC-3 [21]): 4.47 µM | IC50 (SF-295 [22]): 1.96 µM | IC50 (L929 [23]): 5.91 µM | Drug uptake [24]: Metabolite_Notdetected | Drug uptake [25]: Metabolite_Notdetected
